{
  "source": "paper PMC8208316",
  "about": "(Chemical Science, 2021)",
  "key": {"Kinetics of RSSH release": {"assay": "Kinetics of RSSH release", "type": "physicochemical", "conditions": "for half-life at 100 µM: phosphate buffered saline with MMTS (1 mM) as RSSH trap, pH 7.4; for phenol byproduct 4a–f yield: precursor 100 μM, MMTS 1 mM, pH 7.4 PBS containing DTPA, HPLC", "outline": "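Test compound (100 μM) incubated at 37 °C with MMTS (1 mM) as RSSH trap in PBS (pH 7.4, 100 mM) containing DTPA (100 μM). Timed aliquots quenched with 0.1% formic acid and analysed by HPLC: precursor at 240 nm, phenol at 275 nm. First-order rate constants from single-exponential fits; average of three experiments.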"}, "[1]": {"assay": "Decomposition of precursors in the presence of thiol", "type": "physicochemical"}, "[2]": {"assay": "COS release in the presence of thiols by membrane inlet mass-spectrometry", "type": "physicochemical", "conditions": "50 μM precursor, NAC 0.25 mM, PBS pH 7.4, 37 °C"}, "H9c2 cardiac myoblasts [3]": {"system": "H9c2 cardiac myoblasts", "assay": "Intracellular sulfane sulfur detection using the SSP4 probe", "type": "cell-based, rat", "outline": "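H9c2 cells loaded with SSP4 (20 μM) plus CTAB (500 μM) for 20 min, then washed with serum-free medium. Test compound added at 0–200 μM. Plate-reader fluorescence (ex 482 nm, em 515 nm) read at set times over 3 h and normalised to the 0 μM value at each time. Mean ± SEM, n = 3 per group, three independent experiments.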"}, "H9c2 cardiac myoblasts [4]": {"system": "H9c2 cardiac myoblasts", "assay": "Protection from H2O2-mediated oxidative stress, CCK-8 viability assay", "type": "cell-based, rat"}, "H9c2 cardiac myoblasts [5]": {"system": "H9c2 cardiac myoblasts", "assay": "Protection from H2O2-mediated oxidative stress, Sytox green viability assay", "type": "cell-based, rat", "conditions": "pretreatment 4 and 8 h, then H2O2 200 μM"}, "[6]": {"conditions": "10 equiv. MMTS, PBS pH 7.4, 100 mM, 37 °C"}},
  "note": "“And” between values parts separate entries of the source, which are not always exact repeats. Equal entries are not always repeated.",
  "data": [
    {"compound": "COC(=O)C(NC(C)=O)C(C)(C)SSC(=O)OCc1ccccc1", "note": "(stereo not drawn) [compound 8]", "values": [
      {"measurement": "half-life at 100 µM", "setting": "Kinetics of RSSH release", "result": "37.2 ± 1.57", "unit": "h"},
      {"measurement": "decomposition rate in the presence of thiol with respect to 1a", "setting": "[1]; in the presence of thiol", "result": "about six times slower"},
      {"measurement": "COS generation in the presence of NAC (comparison)", "setting": "[2]", "result": "slower COS generation"}
    ]},
    {"compound": "COC(=O)C(NC(C)=O)C(C)(C)SSC(=O)Oc1ccccc1", "note": "(stereo not drawn) [1a]", "values": [
      {"measurement": "k, disappearance of precursor (first-order)", "setting": "Kinetics of RSSH release; [6]", "result": 0.00539, "unit": "min⁻¹"},
      {"measurement": "k, formation of phenol (first-order)", "setting": "Kinetics of RSSH release; [6]", "result": 0.00533, "unit": "min⁻¹"},
      {"measurement": "half-life at 100 µM", "setting": "Kinetics of RSSH release", "result": "2.15 ± 0.0333", "unit": "h"},
      {"measurement": "phenol byproduct 4a–f yield", "setting": "Kinetics of RSSH release; 37 °C", "result": "92% and 92 ± 2%"},
      {"measurement": "SSP4 fluorescence signal (intracellular sulfane sulfur)", "setting": "H9c2 cardiac myoblasts [3]; 50 μM", "result": "did not observe a significant increase"},
      {"measurement": "SSP4 fluorescence intensity (intracellular sulfane sulfur)", "setting": "H9c2 cardiac myoblasts [3]; 100 and 200 μM, over 3 h", "result": "dose-dependent increases in fluorescence intensity"},
      {"measurement": "formation of byproduct 9a (indication of RSSH yield)", "setting": "[1]; 5 equiv. N-acetylcysteine methyl ester", "result": 53, "unit": "%"},
      {"measurement": "protection against H2O2-mediated toxicity (cell viability, CCK-8)", "setting": "H9c2 cardiac myoblasts [4]; pretreatment 5 μM for 8 h, then H2O2 200 μM", "result": "shows protection"},
      {"measurement": "protection against H2O2-mediated toxicity (cell viability, CCK-8)", "setting": "H9c2 cardiac myoblasts [4]; pretreatment 4 h (0–50 μM), then H2O2 200 μM 2 h", "result": "dose-dependent decrease of H2O2-induced toxicity"},
      {"measurement": "protection against H2O2-mediated toxicity (Sytox)", "setting": "H9c2 cardiac myoblasts [5]", "result": "consistently shows protective effects"},
      {"measurement": "COS production with respect to precursor 13", "setting": "[2]", "result": "approximately 20%"}
    ]},
    {"compound": "COC(=O)C(NC(C)=O)C(C)(C)SSC(=O)Oc1ccc(F)cc1", "note": "(stereo not drawn) [1d]", "values": [
      {"measurement": "half-life at 100 µM", "setting": "Kinetics of RSSH release", "result": "1.6 ± 0.05", "unit": "h"},
      {"measurement": "phenol byproduct 4a–f yield", "setting": "Kinetics of RSSH release; 37 °C", "result": "96 ± 6", "unit": "%"}
    ]},
    {"compound": "COC(=O)C(NC(C)=O)C(C)(C)SSC(=O)Oc1ccc(C)cc1", "note": "(stereo not drawn) [1b]", "values": [
      {"measurement": "half-life at 100 µM", "setting": "Kinetics of RSSH release", "result": "2.28 ± 0.0667", "unit": "h"},
      {"measurement": "phenol byproduct 4a–f yield", "setting": "Kinetics of RSSH release; 37 °C", "result": "93 ± 4", "unit": "%"}
    ]},
    {"compound": "COC(=O)C(CSSSCC(NC(C)=O)C(=O)OC)NC(C)=O", "note": "[N-Ac-OMe-Cys-(S)3, N-acetyl O-methyl cysteine trisulfide, reference compound]", "values": [
      {"measurement": "SSP4 fluorescence signal in H9c2 cells compared with 1a", "setting": "H9c2 cardiac myoblasts [3]", "result": "higher fluorescence signal"}
    ]},
    {"compound": "Oc1ccccc1", "note": "[phenol, reference compound]", "values": [
      {"measurement": "protection against H2O2-mediated toxicity (cell viability, CCK-8)", "setting": "H9c2 cardiac myoblasts [4]; 50 μM for 4 and 8 h, then H2O2 200 μM 2 h", "result": "no protective effect"}
    ]},
    {"compound": "COC(=O)C(NC(C)=O)C(C)(C)SSC(=O)Oc1ccc(C#N)cc1", "note": "(stereo not drawn) [1f]", "values": [
      {"measurement": "half-life at 100 µM", "setting": "Kinetics of RSSH release", "result": "0.467 ± 0.0167", "unit": "h"},
      {"measurement": "phenol byproduct 4a–f yield", "setting": "Kinetics of RSSH release; 37 °C", "result": "97 ± 2", "unit": "%"}
    ]},
    {"compound": "COC(=O)C(NC(C)=O)C(C)(C)SSC(=O)Oc1ccc(OC)cc1", "note": "(stereo not drawn) [1c]", "values": [
      {"measurement": "half-life at 100 µM", "setting": "Kinetics of RSSH release", "result": "2.45 ± 0.0333", "unit": "h"},
      {"measurement": "phenol byproduct 4a–f yield", "setting": "Kinetics of RSSH release; 37 °C", "result": "92 ± 1", "unit": "%"}
    ]}
  ]
}
